Source: ChEMBL document CHEMBL1649328, “Assessment of pandemic and seasonal influenza A (H1N1) virus susceptibility to neuraminidase inhibitors in three enzyme activity inhibition assays” (Antimicrob Agents Chemother, 2010)

Columns and labels:
Type in all cases: functional, organism-based
Influenza A virus [1] = assay: Antiviral activity against influenza A (A/Washington/10/2008 (H1N1)) virus after 30 mins by NA-star substrate based chemiluminescent assay; settings: 0.5 h
Outline: (§1)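 Titrated virus in NA-Star buffer (26 mM MES, 4 mM CaCl2, pH 6.0) was preincubated with ten half-log inhibitor dilutions (0.03–1,000 nM final) for 30 min at 37°C, then with substrate for 30 min at room temperature. Accelerator solution was added and luminescence read for 0.1 s. IC50 came from a Vmax·[1−x/(K+x)] fit, mean of ≥3 experiments.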

Influenza A virus [2] = assay: Antiviral activity against influenza A (A/North Carolina/02/2009 (H1N1)) virus after 30 mins by NA-star substrate based chemiluminescent assay; settings: 0.5 h; outline: as §1
Influenza A virus [3] = assay: Antiviral activity against influenza A (A/New York/18/2009 (H1N1)) virus after 30 mins by NA-star substrate based chemiluminescent assay; settings: 0.5 h; outline: as §1
Influenza A virus [4] = assay: Antiviral activity against influenza A (A/Washington/29/2009 (H1N1)) virus after 30 mins by NA-star substrate based chemiluminescent assay; settings: 0.5 h; outline: as §1
Influenza A virus [5] = assay: Antiviral activity against influenza A (A/Singapore/91/2009 (H1N1)) virus after 30 mins by NA-star substrate based chemiluminescent assay; settings: 0.5 h; outline: as §1
Influenza A virus [6] = assay: Antiviral activity against influenza A (A/Washington/10/2008 (H1N1)) virus after 30 mins by MUNANA substrate based fluorometric assay; settings: 0.5 h
Outline: (§2)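 Fluorometric NA inhibition with MUNANA (100 μM final). Titrated virus in NA-Star buffer (26 mM MES, 4 mM CaCl2, pH 6.0) was preincubated with ten half-log inhibitor dilutions (0.03–1,000 nM final) for 30 min at 37°C, then with substrate for 30 min at 37°C. The reaction was stopped with 0.1 M glycine in 25% ethanol, pH 10.7, and 4-methylumbelliferone was read at ex 365/em 450 nm. IC50 came from a Vmax·[1−x/(K+x)] fit, mean of ≥3 experiments.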

Influenza A virus [7] = assay: Antiviral activity against influenza A (A/North Carolina/02/2009 (H1N1)) virus after 30 mins by MUNANA substrate based fluorometric assay; settings: 0.5 h; outline: as §2
Influenza A virus [8] = assay: Antiviral activity against influenza A (A/New York/18/2009 (H1N1)) virus after 30 mins by MUNANA substrate based fluorometric assay; settings: 0.5 h; outline: as §2
Influenza A virus [9] = assay: Antiviral activity against influenza A (A/Washington/29/2009 (H1N1)) virus after 30 mins by MUNANA substrate based fluorometric assay; settings: 0.5 h; outline: as §2
Influenza A virus [10] = assay: Antiviral activity against influenza A (A/Singapore/91/2009 (H1N1)) virus after 30 mins by MUNANA substrate based fluorometric assay; settings: 0.5 h; outline: as §2
Influenza A virus [11] = assay: Antiviral activity against influenza A (A/Washington/10/2008 (H1N1)) virus after 16 to 18 hrs by fetuin substrate based colorimetric assay
Outline: (§3)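 Colorimetric NA inhibition with fetuin substrate. Virus was diluted in NA-Star buffer (26 mM MES, 4 mM CaCl2, pH 6.0) to give OD549 of 0.4–0.8 after 18 h. It was preincubated with ten half-log inhibitor dilutions (0.03–1,000 nM final) for 1 h at 37°C, then with fetuin (5.5 mg/ml final) for 16–18 h at 37°C. Released sialic acid was read at 549 nm after periodate/TBA reaction and butanol extraction. IC50 came from a Vmax·[1−x/(K+x)] fit, mean of ≥2 experiments.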

Influenza A virus [12] = assay: Antiviral activity against influenza A (A/North Carolina/02/2009 (H1N1)) virus after 16 to 18 hrs by fetuin substrate based colorimetric assay; outline: as §3
Influenza A virus [13] = assay: Antiviral activity against influenza A (A/New York/18/2009 (H1N1)) virus after 16 to 18 hrs by fetuin substrate based colorimetric assay; outline: as §3
Influenza A virus [14] = assay: Antiviral activity against influenza A (A/Washington/29/2009 (H1N1)) virus after 16 to 18 hrs by fetuin substrate based colorimetric assay; outline: as §3
Influenza A virus [15] = assay: Antiviral activity against influenza A (A/Singapore/91/2009 (H1N1)) virus after 16 to 18 hrs by fetuin substrate based colorimetric assay; outline: as §3

CCC(CC)[C@H](NC(C)=O)[C@@H]1[C@H](O)[C@@H](C(=O)O)C[C@H]1NC(=N)N [PERAMIVIR ANHYDROUS]
IC50 (Influenza A virus [1]): 0.11 nM
IC50 (Influenza A virus [2]): 0.08 nM
IC50 (Influenza A virus [3]): 0.12 nM
IC50 (Influenza A virus [4]): 0.14 nM
IC50 (Influenza A virus [5]): 0.11 nM
IC50 (Influenza A virus [6]): 0.18 nM
IC50 (Influenza A virus [7]): 0.19 nM
IC50 (Influenza A virus [8]): 0.32 nM
IC50 (Influenza A virus [9]): 0.2 nM
IC50 (Influenza A virus [10]): 0.14 nM
IC50 (Influenza A virus [11]): 0.75 nM
IC50 (Influenza A virus [12]): 0.7 nM
IC50 (Influenza A virus [13]): 0.41 nM
IC50 (Influenza A virus [14]): 0.49 nM
IC50 (Influenza A virus [15]): 0.55 nM

CO[C@@H]([C@@H]1OC(C(=O)O)=C[C@H](NC(=N)N)[C@H]1NC(C)=O)[C@H](O)CO [LANINAMIVIR]
IC50 (Influenza A virus [1]): 0.14 nM
IC50 (Influenza A virus [3]): 0.49 nM
IC50 (Influenza A virus [4]): 0.49 nM
IC50 (Influenza A virus [5]): 0.3 nM
IC50 (Influenza A virus [6]): 0.53 nM
IC50 (Influenza A virus [7]): 0.61 nM
IC50 (Influenza A virus [8]): 0.96 nM
IC50 (Influenza A virus [9]): 0.74 nM
IC50 (Influenza A virus [10]): 0.51 nM
IC50 (Influenza A virus [11]): 0.79 nM
IC50 (Influenza A virus [12]): 0.86 nM
IC50 (Influenza A virus [13]): 0.74 nM
IC50 (Influenza A virus [14]): 1.57 nM
IC50 (Influenza A virus [15]): 0.9 nM

C/C=C\[C@@H]1C[C@H](C(=O)O)N[C@H]1[C@@H](NC(C)=O)[C@](C)(CCC)OC
IC50 (Influenza A virus [1]): 0.16 nM
IC50 (Influenza A virus [2]): 0.18 nM
IC50 (Influenza A virus [3]): 0.43 nM
IC50 (Influenza A virus [4]): 0.35 nM
IC50 (Influenza A virus [5]): 0.27 nM
IC50 (Influenza A virus [6]): 0.51 nM
IC50 (Influenza A virus [7]): 0.51 nM
IC50 (Influenza A virus [8]): 0.74 nM
IC50 (Influenza A virus [9]): 0.53 nM
IC50 (Influenza A virus [10]): 0.46 nM
IC50 (Influenza A virus [11]): 1.03 nM
IC50 (Influenza A virus [12]): 0.75 nM
IC50 (Influenza A virus [13]): 0.9 nM
IC50 (Influenza A virus [14]): 1.31 nM
IC50 (Influenza A virus [15]): 1.4 nM
